The source of these data is the RNAGym collection of RNA variant scans (doi:10.1126/science.aae0568).

This sample holds only a part of the variants without activity.

To fix the notation:
B1: tRNA (parent)
chain: GUUCCGUUGGCGUAAUGGUAACGCGUCUCCCUCCUAAGGAGAAGACUGCGGGUUCGAGUCCCGUACGGAACG

Variants of B1 are the subject of the data set. In words: yeast fitness relative to wild type (ratio to wild type); higher = fitter; tRNA-Arg(CCU), competitive growth, 37 C, YPD. The essentials: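 For this measurement, the tRNA-Arg(CCU) gene was varied by chemical synthesis at a 3% per-site mutation rate across 69 sites, and each variant was placed at the native genomic locus in Saccharomyces cerevisiae. The pooled strains went through a 24-hour competition in YPD at 37°C in six parallel replicates, with amplicons from start and end populations read by 100-nucleotide paired-end sequencing. Darwinian fitness relative to wild type followed from the change in each genotype's frequency. Genotypes needed ≥ 100 starting reads, and estimates < 0.5 were set to 0.5.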
With A42U U47A G51A, the yeast fitness was not above 0.5.

As to U3G G56A, the yeast fitness was found to be 0.898.

Consider U7G U13A A42G C66G G67C, for which the yeast fitness was not above 0.5.

Regarding C29G U32C A36U C61G, the yeast fitness is not above 0.5.

For U2A U28A G51C A57C, the yeast fitness is not above 0.5.

For the variant G12C U28A G51A A57U C62U, the yeast fitness was 0.594.

On to U3C U13C G51C, for which the yeast fitness is not above 0.5.

As to C30U C34G U59C, the yeast fitness was not above 0.5.

For the variant A43C G58C, the yeast fitness was determined as 1.03.

In the case of U2G U32G A42U, the yeast fitness is not above 0.5.

Take A36G A45U A65U: the yeast fitness was found to be 0.572.

As to A21C C46A, the yeast fitness came out at 0.995.

For A14U U26G C55G, the yeast fitness was not above 0.5.

Consider A15U C66U A70U, for which the yeast fitness is 0.604.

As to C29G A37C G58A, the yeast fitness is not above 0.5.

Take U16A A21C C34A A37C G68A: the yeast fitness was not above 0.5.

On to C4U U28C C49G, for which the yeast fitness was 0.598.

For C22G C49U A65G, the yeast fitness was 0.785.

Consider U2A C4G C34U, for which the yeast fitness was not above 0.5.

As to U3A C4A U16A C30G U53C C66U A70G, the yeast fitness is not above 0.5.

For A43G A45U C46U A70U, the yeast fitness is not above 0.5.

As to C5G C30U G44C, the yeast fitness is not above 0.5.

In the case of C29A C60G, the yeast fitness was 0.584.

In the case of G18C C29U G39A C49U G56C, the yeast fitness was not above 0.5.

For the variant C22U C33U A69C, the yeast fitness came out at 0.522.

Consider C5G C27U G56A, for which the yeast fitness amounted to 0.619.

For C24U C34G, the yeast fitness stood at 0.72.

G6C G44C: the yeast fitness was found to be 0.853.

Turning to G50A A65U, the yeast fitness was found to be 0.703.

With C5A U19A G38C A57C C62U, the yeast fitness is not above 0.5.

Consider G18C G56A, for which the yeast fitness turned out to be 0.739.

Regarding C4U A36U G68A, the yeast fitness was not above 0.5.

As to C33U A40U C66U, the yeast fitness is not above 0.5.

On to A14C A20U C66A, for which the yeast fitness is not above 0.5.

Regarding A14G C22A, the yeast fitness worked out at 0.982.

For the variant U2A C5A C33U A57G C66G, the yeast fitness was not above 0.5.

On to A20G A40U U64A, for which the yeast fitness was not above 0.5.

For the variant C49G A65G, the yeast fitness is 0.957.

With C27G G48C A69G, the yeast fitness was not above 0.5.

Take G9A A69C A70C: the yeast fitness came out at 1.04.

On to C49G C66U, for which the yeast fitness amounted to 0.781.

A15U G18A C27U U35C G41A C49U U53A: the yeast fitness turned out to be 0.603.

As to U7G C22G G50A G67A, the yeast fitness is not above 0.5.

For the variant G6A A36U A40G G44U U54C, the yeast fitness is not above 0.5.

Take C24U U26C A65C: the yeast fitness was found to be 0.695.

As to U32C G39C C61U, the yeast fitness was not above 0.5.

As to U7A G9C G17C A43U G48A, the yeast fitness is not above 0.5.

In the case of U16C U35A, the yeast fitness came to 0.74.

Consider U3C A37C A70U, for which the yeast fitness stood at 0.683.

For the variant U2G A15U U47A C62A, the yeast fitness is not above 0.5.

Turning to C4G C11A A14C C33G A36C A37C A42C A65U, the yeast fitness is not above 0.5.

As to C11A C24G C34G A36G, the yeast fitness was not above 0.5.

On to U2C C4U C34U C55U G68C, for which the yeast fitness is not above 0.5.

A43U C61G C62U G68A A69C: the yeast fitness was not above 0.5.

Take C27U C33G C34G G44A G50A G52A G56A: the yeast fitness is not above 0.5.

Regarding C5G A20G C30A C34G, the yeast fitness was not above 0.5.

As to C22U C24U U28C C29G C33A G68C, the yeast fitness stood at 0.569.

Consider C46U U64A, for which the yeast fitness came to 1.03.

Regarding A21U C33U A43U C49G G50C C61U C66U, the yeast fitness is not above 0.5.

On to U2G G18A A40C G68C, for which the yeast fitness is not above 0.5.

C5G G25A C46U G50C: the yeast fitness came out at 0.593.

For the variant U3G C11U U19C A20U A43U C62G C66A A69C, the yeast fitness was not above 0.5.

Consider C5A A15U A21U, for which the yeast fitness stood at 0.56.

As for G38A U53A C66U, the yeast fitness is not above 0.5.

As for G12A A42C G52A, the yeast fitness is 0.585.

On to C29U C61A, for which the yeast fitness stood at 0.611.

G6A U64C: the yeast fitness worked out at 0.874.

Take A21U A40C A57C A70U: the yeast fitness was not above 0.5.

With A20C C62G, the yeast fitness worked out at 0.618.

With C27A C30U A57C C62U, the yeast fitness was not above 0.5.

Turning to A14G C31G U54G A57C C62U, the yeast fitness is not above 0.5.

In the case of A15U A40U, the yeast fitness came out at 0.637.

Take G17C A45C G48A U59A: the yeast fitness was 0.622.

Take A21G G23A A57U C61G: the yeast fitness was 0.623.

For G23C U32A C49U, the yeast fitness is not above 0.5.

With A15U C31A C62U, the yeast fitness was found to be 0.573.

With U7G A21G, the yeast fitness amounted to 0.816.

Regarding U7C A43G A65C, the yeast fitness was determined as 0.591.

On to U16A, for which the yeast fitness is 0.992.

With U16C U19C A21C G23C C49G G52A, the yeast fitness was not above 0.5.

On to U2C A37C, for which the yeast fitness turned out to be 0.81.

Consider A21C C46U C61G, for which the yeast fitness is not above 0.5.

G10A A14C: the yeast fitness amounted to 0.539.

For G9C G44C C66U, the yeast fitness worked out at 0.568.

Turning to C27A G63C G68C, the yeast fitness amounted to 0.524.

Regarding U13A A15G G48A A65G, the yeast fitness came out at 0.581.

Take G38C C46A: the yeast fitness stood at 0.819.

In the case of G10A C30G, the yeast fitness was 0.511.

Turning to G25U A36U G56C U64C A65C, the yeast fitness was not above 0.5.

As to G9C G23A C34U, the yeast fitness turned out to be 0.655.

As to A14C U16A C24U U53C C60G, the yeast fitness was not above 0.5.

With A15U C61G, the yeast fitness turned out to be 0.582.

A43C A65C: the yeast fitness was found to be 1.03.

For C5G A20G A36C G50A G51A A69C, the yeast fitness is not above 0.5.

Take C29G C31U A37U: the yeast fitness is not above 0.5.

With U8A G18A C30G A40C U47C, the yeast fitness is not above 0.5.

Regarding U3C C29G C46U C49U U59G A65U G68A, the yeast fitness is not above 0.5.

On to C4G U13A A43G C46G, for which the yeast fitness is not above 0.5.

Take A21G C46U C60A: the yeast fitness was not above 0.5.

With C30U A36C G52A C55G, the yeast fitness is not above 0.5.

On to C4G G10U A20U C34G A37G C66U, for which the yeast fitness was not above 0.5.

As to A42C C46G A65U G67C, the yeast fitness was not above 0.5.

As for U3C U28C C33U A45U, the yeast fitness is 0.528.

As for A20U C34A C49U G58C C62A A69C, the yeast fitness is not above 0.5.

Take C4G C27U C31U: the yeast fitness came to 0.652.

As to G12A C24U C34U, the yeast fitness is 0.519.

As for U3C G9A G50A, the yeast fitness was determined as 0.838.

U32A A37U A45C: the yeast fitness is not above 0.5.

On to A14U C27G A36G C46A U59A, for which the yeast fitness came to 0.52.

For C24G A40U U47A, the yeast fitness was not above 0.5.

U13A A15G C27G: the yeast fitness is not above 0.5.

Take C5G G51C U54A: the yeast fitness is not above 0.5.

For G12C A42G U47C, the yeast fitness came to 0.634.

In the case of C4A G39A, the yeast fitness amounted to 0.914.

As to C11G A57G C61U, the yeast fitness stood at 0.588.

In the case of C4G U54A, the yeast fitness came to 0.572.

Regarding A21U A43U G63A, the yeast fitness was not above 0.5.

In the case of C5G A15C G48C G68U, the yeast fitness was not above 0.5.

For A14C A15C C27U C29A C34G G50C, the yeast fitness was found to be 0.597.

As to U3C C4G U8G C34U A37G, the yeast fitness was not above 0.5.

Take G6A A37G U53G: the yeast fitness was not above 0.5.

As to U2C C46U G50A, the yeast fitness is 0.737.

As for G6C G67A, the yeast fitness was found to be 0.874.

With C29U G44C G68A, the yeast fitness worked out at 0.57.

As to C5U U19G G23A, the yeast fitness is not above 0.5.

Consider C11U C62A, for which the yeast fitness was found to be 0.743.

On to U2A A45C A65C, for which the yeast fitness came to 0.764.

Take C24G A36C C55G A65G: the yeast fitness was not above 0.5.

As for U26A C30A C62U, the yeast fitness came to 0.585.

As for C29G U32G G38A U53C A57U C62U, the yeast fitness is not above 0.5.

For U19C C49U, the yeast fitness is 0.999.

C22U A36C A45C: the yeast fitness was not above 0.5.

Regarding C11A A14U A21C C46U U53C A65G, the yeast fitness was 0.575.

For the variant C29A G50C A70U, the yeast fitness was not above 0.5.

Turning to U7C C30G U32C A40C C62U G67A, the yeast fitness is not above 0.5.

With U2G G58A C60A C66G, the yeast fitness came to 0.562.

On to C5A C22U G51C, for which the yeast fitness is not above 0.5.

For G6A A15C, the yeast fitness stood at 0.601.

As to G23C U47A, the yeast fitness was 0.705.

C27G C29A A43U: the yeast fitness is not above 0.5.

Take C27G C49U C60A: the yeast fitness was not above 0.5.

Turning to C11U A14C G23A U26C C55U, the yeast fitness is not above 0.5.

C22U G68U: the yeast fitness amounted to 0.845.

Regarding A21U G56A G67A, the yeast fitness was not above 0.5.

In the case of C4A C24A U26C C29A A36U C60U, the yeast fitness was not above 0.5.

As for C34U A37U A45G, the yeast fitness is not above 0.5.

In the case of U8C C31G G50A, the yeast fitness amounted to 0.615.

Regarding U2A C11G G25A C49A, the yeast fitness came to 0.553.

Consider C5A G39C G63A, for which the yeast fitness is not above 0.5.

Consider G50C C62U, for which the yeast fitness turned out to be 0.963.

For the variant G18C A70G, the yeast fitness worked out at 0.588.

In the case of G39A A42G, the yeast fitness was determined as 0.811.

With A57C C62G, the yeast fitness amounted to 0.818.

As to G6A G58A G68C, the yeast fitness came to 0.649.

For the variant U7G G18C, the yeast fitness was 0.686.

For A21U G63C, the yeast fitness stood at 0.633.

For the variant C24U A36C, the yeast fitness worked out at 0.716.

On to G18A C24G C49A, for which the yeast fitness was not above 0.5.

Take G10C C60A: the yeast fitness turned out to be 0.583.

As for A21G A70U, the yeast fitness amounted to 1.

With G23A C33G A43G A69C, the yeast fitness was not above 0.5.

Turning to C5G G18A, the yeast fitness stood at 0.713.

Regarding C22G C49U C66U, the yeast fitness was 0.666.

Take U16A C24U C33U A36U A40U: the yeast fitness is not above 0.5.

With G10A C66A, the yeast fitness is 0.545.

For U19C C24G G39C, the yeast fitness was not above 0.5.

For the variant A15C U19C A37C G51A C60A, the yeast fitness stood at 0.557.
